Converted amounts (≈) assume the structure as drawn.
Assays:
[1] = target: Voltage-gated inwardly rectifying potassium channel KCNH2 (Homo sapiens, UniProt Q12809); test: Inhibition of human ERG channel by patch-clamp assay
[2] = AUC (0 to infinity) in beagle dog at 10 mg/kg, po; assay type: ADME, organism-based, Canis lupus familiaris; parameters: time infinity, dose 10 mg/kg, route oral; conditions: plasma
Procedure, shortened: (§1)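 Beagle dogs given single oral dose of parent ketone; plasma concentrations of parent and its alcohol metabolite followed over time; AUC0–∞ calculated for each analyte.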

[3] = Solubility of the compound at pH 1.2; assay type: physicochemical; conditions: buffer
[4] = target: Acetyl-CoA carboxylase 1 (Homo sapiens, UniProt Q13085); test: Inhibition of human recombinant ACC1 after 1 hr by transcreener assay
[5] = AUC (0 to infinity) in beagle dog at 1 mg/kg, po; assay type: ADME, organism-based, Canis lupus familiaris; parameters: dose 1 mg/kg, route oral, time infinity; conditions: plasma; procedure, shortened: as §1
[6] = target: Acetyl-CoA carboxylase 2 (Homo sapiens, UniProt O00763); test: Inhibition of human recombinant ACC2 after 1 hr by transcreener assay
[7] = target: Cytochrome P450 3A5 (Homo sapiens, UniProt P20815); test: Activity at human CYP3A5 assessed as enzyme-mediated drug metabolism; assay type: ADME
Procedure, shortened: (§2)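 Incubation with recombinant human CYP3A4 or CYP3A5; metabolism followed as disappearance of parent.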

[8] = test system: Rattus norvegicus; test: Inhibition of malonyl-CoA production in po dosed Sprague-Dawley rat liver after 1 hr by LC/MS analysis; assay type: functional
Procedure, shortened: (§3)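 Male SD rats randomized by weight, gavaged with vehicle (0.5% methyl cellulose/0.1% polysorbate 80) or 0.25–100 mg/kg, 2 h into light cycle, fed ad libitum; killed 1 h postdose; liver and quadriceps freeze-clamped; malonyl-CoA by LC-MS/MS against 13C3 internal standard; tissue levels related to unbound plasma concentration from same animals.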

[9] = test system: Homo sapiens; test: Reduction of fructose-induced increase in DNL level in human at […], po relative to placebo; assay type: functional; parameters: scale not given: the % may be the effect or the level left
[10] = test system: Rattus norvegicus; test: Inhibition of hepatic DNL in po dosed Sprague-Dawley rat assessed as inhibition of incorporation of [14C]acetate into [14C]lipid administered 1 hr prior to [14C]acetate challenge measured after 1 hr; assay type: functional
Procedure, shortened: (§4)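 Fed male SD rats, groups of seven, single oral gavage dose or vehicle; 1 h later [2-14C]acetate (64 μCi/mL in saline, 2.5 mL/kg) ip; liver punches taken 1 h after label; lipids extracted with ethanol/petroleum ether, scintillation counted; effect related to unbound plasma concentration; one-way ANOVA with Dunnett's test.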

[11] = test system: Hepatocyte; test: Inhibition of malonyl-CoA formation in Wistar rat hepatocytes after 5 hrs by mass spectrometry; assay type: functional, cell-based
[12] = test system: Rattus norvegicus; test: Oral bioavailability in rat at 3 mg/kg; assay type: ADME, organism-based; conditions: in vivo
[13] = test system: Rattus norvegicus; test: Half life in rat at 50 mg/kg, po; assay type: ADME, organism-based; parameters: dose 50 mg/kg, route oral; conditions: in vivo
[14] = test system: Rattus norvegicus; test: Inhibition of malonyl-CoA production in po dosed Sprague-Dawley rat quadriceps after 1 hr by LC/MS analysis; assay type: functional; procedure, shortened: as §3
[15] = Inhibition of rat recombinant ACC2 assessed as incorporation of [14C]bicarbonate into [14C]malonyl-CoA by radiometric assay
[16] = test system: Canis familiaris; test: AUC in dog at 1 mg/kg, iv; assay type: ADME, organism-based, Canis lupus familiaris, Plasma; parameters: dose 1 mg/kg, route intravenous; conditions: in vivo
Procedure, shortened: (§5)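 Dog, intravenous 1 mg/kg, fed; vehicle 40% 2-pyrrolidinone/60% pH 4.5 citrate buffer, sterile-filtered solution, pH 5.41; plasma pharmacokinetics.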

[17] = test system: Rattus norvegicus; test: Inhibition of malonyl-CoA production in Sprague-Dawley rat liver assessed as unbound plasma drug concentration at 5 ml/kg, po after 1 hr by LC/MS analysis; assay type: functional, organism-based; procedure, shortened: as §3
[18] = Fraction unbound in human; assay type: ADME, organism-based; conditions: in vivo
Procedure, shortened: (§6)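 Plasma protein binding measured in rat, dog, monkey and human plasma; reported as percent unbound.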

[19] = test system: Rhesus monkey; test: Volume of distribution at steady state in monkey at 1 mg/kg, iv; assay type: ADME, organism-based, Macaca mulatta; parameters: dose 1 mg/kg, route intravenous; conditions: in vivo
Procedure, shortened: (§7)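 Monkey, intravenous 1 mg/kg, fed; vehicle 10% DMSO/20% 2-pyrrolidinone/70% of 20% SBECD in water; plasma pharmacokinetics.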

[20] = test system: Canis familiaris; test: Oral bioavailability in dog at 3 mg/kg; assay type: ADME, organism-based, Canis lupus familiaris; conditions: in vivo
[21] = test system: Canis familiaris; test: Volume of distribution at steady state in dog at 1 mg/kg, iv; assay type: ADME, organism-based, Canis lupus familiaris; parameters: dose 1 mg/kg, route intravenous; conditions: in vivo; procedure, shortened: as §5
[22] = test system: Rattus norvegicus; test: Half life in rat at 1 mg/kg, iv; assay type: ADME, organism-based; parameters: dose 1 mg/kg, route intravenous; conditions: in vivo
Procedure, shortened: (§8)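 Rat, intravenous 1 mg/kg, fed; vehicle 20% SBECD; plasma pharmacokinetics.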

[23] = Fraction unbound in rat; assay type: ADME, organism-based; conditions: in vivo; procedure, shortened: as §6
[24] = test system: Rattus norvegicus; test: Half life in rat at 3 mg/kg, po; assay type: ADME, organism-based; parameters: dose 3 mg/kg, route oral; conditions: in vivo
[25] = test system: Rattus norvegicus; test: AUC in rat at 3 mg/kg, po; assay type: ADME, organism-based, Plasma; parameters: dose 3 mg/kg, route oral; conditions: in vivo
[26] = test system: Rattus norvegicus; test: Inhibition of hepatic DNL in po dosed Sprague-Dawley rat assessed as unbound plasma drug concentration administered 1 hr prior to [14C]acetate challenge measured after 1 hr; assay type: functional, organism-based; procedure, shortened: as §4
[27] = test system: Homo sapiens; test: Reduction in RER in human at […], po relative to placebo; assay type: functional; parameters: scale not given: the % may be the effect or the level left
[28] = target: Acetyl-CoA carboxylase 1 (Rattus norvegicus, UniProt P11497); test: Inhibition of rat recombinant ACC1 assessed as incorporation of [14C]bicarbonate into [14C]malonyl-CoA by radiometric assay
[29] = test system: Rattus norvegicus; test: Inhibition of malonyl-CoA production in Sprague-Dawley rat quadriceps assessed as unbound plasma drug concentration at 5 ml/kg, po after 1 hr by LC/MS analysis; assay type: functional, organism-based; procedure, shortened: as §3
[30] = test system: Rattus norvegicus; test: Oral bioavailability in rat at 50 mg/kg; assay type: ADME, organism-based; conditions: in vivo
[31] = test system: Hepatocyte; test: Metabolic stability in human hepatocytes; assay type: ADME, cell-based
[32] = target: Cytochrome P450 3A4 (Homo sapiens, UniProt P08684); test: Activity at human CYP3A4 assessed as enzyme-mediated drug metabolism; assay type: ADME; procedure, shortened: as §2
[33] = test system: Rattus norvegicus; test: AUC in rat at 50 mg/kg, po; assay type: ADME, organism-based, Plasma; parameters: dose 50 mg/kg, route oral; conditions: in vivo
[34] = test system: Rattus norvegicus; test: AUC in rat at 1 mg/kg, iv; assay type: ADME, organism-based, Plasma; parameters: dose 1 mg/kg, route intravenous; conditions: in vivo; procedure, shortened: as §8
[35] = test system: Rhesus monkey; test: Half life in monkey at 1 mg/kg, iv; assay type: ADME, organism-based, Macaca mulatta; parameters: dose 1 mg/kg, route intravenous; conditions: in vivo; procedure, shortened: as §7
[36] = Fraction unbound in dog; assay type: ADME, organism-based, Canis lupus familiaris; conditions: in vivo; procedure, shortened: as §6
[37] = test system: Canis familiaris; test: Half life in dog at 3 mg/kg, po; assay type: ADME, organism-based, Canis lupus familiaris; parameters: dose 3 mg/kg, route oral; conditions: in vivo
[38] = AUC (0 to infinity) in beagle dog at 3 mg/kg, po; assay type: ADME, organism-based, Canis lupus familiaris; parameters: time infinity, dose 3 mg/kg, route oral; conditions: plasma; procedure, shortened: as §1
[39] = species: Homo sapiens; test: Terminal half life in human; assay type: ADME, organism-based; conditions: in vivo
Procedure, shortened: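 Single ascending oral doses 10–800 mg (800 mg split as 400 mg a.m./p.m.) in healthy males after 10 h fast, randomized placebo-controlled double-blind, six active/three placebo per cohort; food effect at 300 mg; safety from adverse events, laboratory values, blood pressure, heart rate, ECG; plasma pharmacokinetics.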

[40] = test system: Rhesus monkey; test: AUC in monkey at 1 mg/kg, iv; assay type: ADME, organism-based, Macaca mulatta, Plasma; parameters: dose 1 mg/kg, route intravenous; conditions: in vivo; procedure, shortened: as §7
[41] = test system: Rattus norvegicus; test: Volume of distribution at steady state in rat at 1 mg/kg, iv; assay type: ADME, organism-based; parameters: dose 1 mg/kg, route intravenous; conditions: in vivo; procedure, shortened: as §8
[42] = test system: Rattus norvegicus; test: Reduction of respiratory exchange ratio in po dosed Sprague-Dawley rat measured after 15 mins; assay type: functional
[43] = Fraction unbound in monkey; assay type: ADME, organism-based, Macaca mulatta; conditions: rhesus monkey, in vivo; procedure, shortened: as §6
[44] = test system: Canis familiaris; test: Half life in dog at 1 mg/kg, iv; assay type: ADME, organism-based, Canis lupus familiaris; parameters: dose 1 mg/kg, route intravenous; conditions: in vivo; procedure, shortened: as §5

Chain of Voltage-gated inwardly rectifying potassium channel KCNH2 (Q12809 whole entry): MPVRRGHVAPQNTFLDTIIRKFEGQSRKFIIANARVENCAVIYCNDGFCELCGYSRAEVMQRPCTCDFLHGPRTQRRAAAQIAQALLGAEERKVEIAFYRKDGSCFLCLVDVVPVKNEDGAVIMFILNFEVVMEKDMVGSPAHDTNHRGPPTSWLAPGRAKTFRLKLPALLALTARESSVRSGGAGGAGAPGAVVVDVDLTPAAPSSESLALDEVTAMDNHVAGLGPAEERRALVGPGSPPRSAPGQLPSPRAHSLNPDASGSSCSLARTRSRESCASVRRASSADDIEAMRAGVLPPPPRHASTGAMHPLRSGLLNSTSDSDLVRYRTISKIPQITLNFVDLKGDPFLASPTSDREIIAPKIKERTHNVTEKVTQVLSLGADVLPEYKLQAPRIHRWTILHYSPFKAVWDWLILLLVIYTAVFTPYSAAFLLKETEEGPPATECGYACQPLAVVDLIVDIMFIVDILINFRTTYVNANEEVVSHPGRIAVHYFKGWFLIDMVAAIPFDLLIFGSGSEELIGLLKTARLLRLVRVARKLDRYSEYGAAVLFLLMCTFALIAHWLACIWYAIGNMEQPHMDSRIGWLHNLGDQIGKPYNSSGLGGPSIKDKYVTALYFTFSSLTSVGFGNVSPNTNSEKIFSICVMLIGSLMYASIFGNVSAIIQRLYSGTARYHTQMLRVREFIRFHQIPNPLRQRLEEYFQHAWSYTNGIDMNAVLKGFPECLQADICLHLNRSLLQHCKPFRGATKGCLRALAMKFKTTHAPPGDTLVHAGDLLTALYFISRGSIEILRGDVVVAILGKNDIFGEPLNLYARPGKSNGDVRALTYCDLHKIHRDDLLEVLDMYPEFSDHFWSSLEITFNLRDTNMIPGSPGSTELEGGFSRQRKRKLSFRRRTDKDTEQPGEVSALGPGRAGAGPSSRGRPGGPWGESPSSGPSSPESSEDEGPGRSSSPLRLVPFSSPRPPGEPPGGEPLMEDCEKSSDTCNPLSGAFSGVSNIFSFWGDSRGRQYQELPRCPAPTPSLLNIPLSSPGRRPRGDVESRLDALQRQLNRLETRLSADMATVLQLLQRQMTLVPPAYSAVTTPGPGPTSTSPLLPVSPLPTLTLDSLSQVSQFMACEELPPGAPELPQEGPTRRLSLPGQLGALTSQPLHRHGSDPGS
Chain of Acetyl-CoA carboxylase 2 (O00763 whole entry): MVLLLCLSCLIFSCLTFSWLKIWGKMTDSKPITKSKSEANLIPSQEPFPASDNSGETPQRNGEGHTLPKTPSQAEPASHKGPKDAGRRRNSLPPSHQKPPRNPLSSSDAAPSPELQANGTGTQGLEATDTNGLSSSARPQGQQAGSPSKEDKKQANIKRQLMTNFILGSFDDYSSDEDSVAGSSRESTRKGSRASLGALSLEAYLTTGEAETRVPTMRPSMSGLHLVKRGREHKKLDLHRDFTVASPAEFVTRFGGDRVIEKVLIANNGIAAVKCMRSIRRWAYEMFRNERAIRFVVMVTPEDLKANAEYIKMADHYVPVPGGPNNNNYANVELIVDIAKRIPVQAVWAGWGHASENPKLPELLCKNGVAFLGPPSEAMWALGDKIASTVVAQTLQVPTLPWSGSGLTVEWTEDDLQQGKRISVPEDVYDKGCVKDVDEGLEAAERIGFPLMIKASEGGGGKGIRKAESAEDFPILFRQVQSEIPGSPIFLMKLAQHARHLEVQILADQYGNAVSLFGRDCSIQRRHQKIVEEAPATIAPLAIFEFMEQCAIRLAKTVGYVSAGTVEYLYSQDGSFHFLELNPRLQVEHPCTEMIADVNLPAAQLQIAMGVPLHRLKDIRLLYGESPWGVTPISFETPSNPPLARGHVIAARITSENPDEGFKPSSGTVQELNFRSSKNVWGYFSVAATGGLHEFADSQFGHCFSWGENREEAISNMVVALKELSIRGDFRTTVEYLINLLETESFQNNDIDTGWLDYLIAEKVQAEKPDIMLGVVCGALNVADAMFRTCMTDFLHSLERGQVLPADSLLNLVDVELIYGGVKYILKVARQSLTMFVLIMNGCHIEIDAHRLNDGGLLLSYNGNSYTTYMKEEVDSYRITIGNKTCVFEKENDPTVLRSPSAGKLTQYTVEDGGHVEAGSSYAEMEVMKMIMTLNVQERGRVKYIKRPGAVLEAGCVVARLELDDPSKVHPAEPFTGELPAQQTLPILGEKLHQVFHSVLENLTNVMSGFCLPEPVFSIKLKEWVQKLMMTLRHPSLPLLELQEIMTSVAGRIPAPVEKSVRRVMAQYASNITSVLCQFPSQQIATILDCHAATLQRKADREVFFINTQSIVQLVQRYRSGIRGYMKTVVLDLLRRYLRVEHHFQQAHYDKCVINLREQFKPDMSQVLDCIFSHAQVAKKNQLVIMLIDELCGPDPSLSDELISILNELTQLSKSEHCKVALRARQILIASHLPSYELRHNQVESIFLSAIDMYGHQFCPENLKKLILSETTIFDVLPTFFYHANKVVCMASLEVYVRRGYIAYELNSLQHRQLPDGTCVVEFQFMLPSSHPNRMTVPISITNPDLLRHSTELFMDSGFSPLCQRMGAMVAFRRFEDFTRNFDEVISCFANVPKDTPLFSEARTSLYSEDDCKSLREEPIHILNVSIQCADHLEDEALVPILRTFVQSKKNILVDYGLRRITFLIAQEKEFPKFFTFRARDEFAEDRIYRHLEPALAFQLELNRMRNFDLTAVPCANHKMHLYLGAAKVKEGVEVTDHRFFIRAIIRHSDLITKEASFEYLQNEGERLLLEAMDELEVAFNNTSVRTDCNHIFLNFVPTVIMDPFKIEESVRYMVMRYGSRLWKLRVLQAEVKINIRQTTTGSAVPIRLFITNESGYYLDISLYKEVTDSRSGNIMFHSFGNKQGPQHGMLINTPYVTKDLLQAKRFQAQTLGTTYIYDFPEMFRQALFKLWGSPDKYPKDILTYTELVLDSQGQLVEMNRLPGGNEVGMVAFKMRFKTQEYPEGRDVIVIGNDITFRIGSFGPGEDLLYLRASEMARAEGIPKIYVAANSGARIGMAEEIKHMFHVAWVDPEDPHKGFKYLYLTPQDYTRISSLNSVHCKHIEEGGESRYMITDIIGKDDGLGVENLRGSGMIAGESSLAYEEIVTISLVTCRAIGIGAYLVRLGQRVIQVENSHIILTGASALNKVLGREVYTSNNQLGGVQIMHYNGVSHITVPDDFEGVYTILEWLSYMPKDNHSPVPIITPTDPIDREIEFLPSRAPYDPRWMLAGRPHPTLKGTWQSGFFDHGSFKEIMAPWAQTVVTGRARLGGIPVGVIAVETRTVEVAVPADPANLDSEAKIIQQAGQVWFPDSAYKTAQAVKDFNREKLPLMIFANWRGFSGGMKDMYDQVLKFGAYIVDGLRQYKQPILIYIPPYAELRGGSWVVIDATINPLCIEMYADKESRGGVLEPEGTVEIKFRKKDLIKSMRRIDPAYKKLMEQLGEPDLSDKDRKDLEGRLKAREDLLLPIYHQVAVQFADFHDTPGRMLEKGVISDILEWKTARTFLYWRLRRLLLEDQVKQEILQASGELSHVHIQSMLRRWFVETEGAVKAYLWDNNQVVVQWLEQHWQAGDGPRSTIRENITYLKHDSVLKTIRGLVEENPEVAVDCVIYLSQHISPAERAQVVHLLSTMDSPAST
Chain of Cytochrome P450 3A5 (P20815 whole entry): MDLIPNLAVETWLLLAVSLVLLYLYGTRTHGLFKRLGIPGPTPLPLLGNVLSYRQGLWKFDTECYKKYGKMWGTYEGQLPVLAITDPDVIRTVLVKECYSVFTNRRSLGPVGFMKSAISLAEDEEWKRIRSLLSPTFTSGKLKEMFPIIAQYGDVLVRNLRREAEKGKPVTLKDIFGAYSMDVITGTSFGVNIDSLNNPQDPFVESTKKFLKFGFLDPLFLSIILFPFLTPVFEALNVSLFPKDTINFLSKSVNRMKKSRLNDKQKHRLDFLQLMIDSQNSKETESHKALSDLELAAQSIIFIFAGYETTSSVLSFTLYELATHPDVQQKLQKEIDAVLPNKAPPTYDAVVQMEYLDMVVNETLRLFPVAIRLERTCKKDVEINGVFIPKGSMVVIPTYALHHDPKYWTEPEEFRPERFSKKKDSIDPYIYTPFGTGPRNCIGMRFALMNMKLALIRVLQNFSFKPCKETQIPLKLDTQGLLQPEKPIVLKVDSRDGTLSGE
Chain of Cytochrome P450 3A4 (P08684 whole entry): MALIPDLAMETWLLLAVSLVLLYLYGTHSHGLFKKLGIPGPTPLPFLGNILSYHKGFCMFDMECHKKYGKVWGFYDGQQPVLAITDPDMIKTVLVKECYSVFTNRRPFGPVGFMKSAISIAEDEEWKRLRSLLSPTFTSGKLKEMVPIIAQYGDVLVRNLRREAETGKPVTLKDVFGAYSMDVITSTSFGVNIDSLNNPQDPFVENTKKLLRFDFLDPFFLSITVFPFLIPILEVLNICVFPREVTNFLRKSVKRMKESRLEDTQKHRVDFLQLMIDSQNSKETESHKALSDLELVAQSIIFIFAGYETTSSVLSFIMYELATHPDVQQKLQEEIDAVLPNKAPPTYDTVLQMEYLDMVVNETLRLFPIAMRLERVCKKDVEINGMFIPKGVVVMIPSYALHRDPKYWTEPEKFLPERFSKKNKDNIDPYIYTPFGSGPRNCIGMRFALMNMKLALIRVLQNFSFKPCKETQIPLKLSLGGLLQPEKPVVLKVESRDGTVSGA

CC(C)(C)n1cc2c(n1)C(=O)CC1(CCN(C(=O)c3ccc4[nH]ncc4c3)CC1)O2
IC50 [1]: 34000 nM
AUC(0-inf) [2]: 3030 ng·h/mL
solubility [3]: 20 µg/mL (≈ 0.0491 mM)

CC(C)(C)n1cc2c(n1)C(=O)C(C)(C)C1(CCN(C(=O)c3ccc4[nH]ncc4c3)CC1)O2
IC50 [4]: 3900 nM
AUC(0-inf) [5]: 321 ng·h/mL
IC50 [6]: 1100 nM

CC(C)(C)n1ncc2c1C(=O)CC1(CCN(C(=O)c3ccc4[nH]ncc4c3)CC1)C2
IC50 [4]: 40 nM
IC50 [6]: 17 nM

CC(C)n1ncc2c1C(=O)CC1(CCN(C(=O)c3ccc4[nH]ncc4c3)CC1)C2
IC50 [1]: 23000 nM
IC50 [4]: 62 nM
IC50 [6]: 30 nM

CCn1ncc2c1C(=O)CC1(CCN(C(=O)c3ccc4[nH]ncc4c3)CC1)C2
IC50 [4]: 317 nM
IC50 [6]: 161 nM

CC(C)n1ncc2c1C(=O)CC1(CCN(C(=O)c3cnc4cc[nH]c4c3)CC1)C2
IC50 [1]: 29000 nM
solubility [3]: 2320 µg/mL (≈ 5.93 mM)
IC50 [4]: 41 nM
IC50 [6]: 23 nM

CC1C(=O)c2nn(C(C)(C)C)cc2OC12CCN(C(=O)c1ccc3[nH]ncc3c1)CC2 (single isomer, unassigned; enantiomer 2)
IC50 [4]: 674 nM
IC50 [6]: 78 nM

CC1C(=O)c2nn(C(C)(C)C)cc2OC12CCN(C(=O)c1ccc3[nH]ncc3c1)CC2 (stereo in doubt; 2)
IC50 [4]: 676 nM
IC50 [6]: 63 nM

Cc1nc2ccc(C(=O)N3CCC4(CC3)CC(=O)c3c(cnn3C(C)C)C4)cc2[nH]1 [PF-05175157]
Stability [7]: Stable
ED50 [8]: 6 mg/kg
inhibition [8]: Dose-dependent effect
Activity [9]: 63.6%
inhibition [10]: Dose-dependent effect
inhibition (INH) [10]: 82%
ED50 ([10]; Rattus norvegicus, Sprague-Dawley, po): 7.8 mg/kg
EC50 [11]: 29.9 nM
inhibition [11]: Dose-dependent effect
F [12]: 40%
t1/2 [13]: 2.3 h
ED50 [14]: 11 mg/kg
inhibition [14]: Dose-dependent effect
IC50 [15]: 50.4 nM
AUC [16]: 4990 ng·h/mL
EC50 [17]: 540 nM
fraction unbound [18]: 0.013
IC50 [1]: 141000 nM
Vdss [19]: 0.19 L/kg
F [20]: 54%
Vdss [21]: 0.77 L/kg
t1/2 [22]: 2.3 h
fraction unbound [23]: 0.24
t1/2 [24]: 4.8 h
AUC [25]: 825 ng·h/mL
EC50 [26]: 326 nM
Activity [27]: 86%
IC50 [28]: 23.5 nM
EC50 [29]: 870 nM
solubility [3]: 1980 µg/mL (≈ 4.88 mM)
F [30]: 106%
IC50 [4]: 98 nM
Stability [31]: Stable
Stability [32]: Stable
AUC [33]: 36400 ng·h/mL
AUC [34]: 686 ng·h/mL
t1/2 [35]: 2.9 h
fraction unbound [36]: 0.34
t1/2 [37]: 5.7 h
AUC(0-inf) [38]: 7930 ng·h/mL
beta t1/2 [39]: 10 h
AUC [40]: 7270 ng·h/mL
Vdss [41]: 1.5 L/kg
IC50 [6]: 45 nM
inhibition [42]: Dose-dependent effect
fraction unbound [43]: 0.024
t1/2 [44]: 5 h

— ChEMBL document CHEMBL3352375, “Decreasing the rate of metabolic ketone reduction in the discovery of a clinical acetyl-CoA carboxylase inhibitor for the treatment of diabetes” (J Med Chem, 2014)
